Hits are enriched below; roughly 4.8% of the tested compounds scored in any of these assays.
CSC inhib – cancer stem cell inhibition. cancer stem cell-like cells viability, luminescence. inhibition, % at 7.5 µM. 300,000 tested, 1.1% active. AID 2717; in the data active = inhibition above about 75%; tested in HMLE shEcad cells
Mdm2 MdmX PPI – disrupts the human Mdm2-MdmX interaction; O15151+Q00987; SaOS-2 split-luciferase Mdm2/MdmX complementation, luminescence; inhibition, % at 8 µM; 330,000 tested, 3% active;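 active = inhibition of at least 50% at 8 µM in the primary screen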
Target sequence (O15151 whole entry, looked up): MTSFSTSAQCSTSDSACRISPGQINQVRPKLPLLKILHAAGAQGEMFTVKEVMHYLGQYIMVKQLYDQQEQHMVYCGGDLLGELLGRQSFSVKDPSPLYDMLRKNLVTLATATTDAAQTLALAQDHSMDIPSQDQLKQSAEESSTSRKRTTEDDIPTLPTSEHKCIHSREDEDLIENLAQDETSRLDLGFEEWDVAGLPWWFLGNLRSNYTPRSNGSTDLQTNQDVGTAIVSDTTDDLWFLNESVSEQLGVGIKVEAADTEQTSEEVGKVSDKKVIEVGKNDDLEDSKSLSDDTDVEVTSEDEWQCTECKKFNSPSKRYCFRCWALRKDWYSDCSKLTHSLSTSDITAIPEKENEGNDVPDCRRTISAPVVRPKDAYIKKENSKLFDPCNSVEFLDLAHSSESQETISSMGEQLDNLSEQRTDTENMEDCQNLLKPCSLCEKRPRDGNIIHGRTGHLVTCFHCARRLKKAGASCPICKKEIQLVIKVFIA
Target sequence (Q00987 whole entry, looked up): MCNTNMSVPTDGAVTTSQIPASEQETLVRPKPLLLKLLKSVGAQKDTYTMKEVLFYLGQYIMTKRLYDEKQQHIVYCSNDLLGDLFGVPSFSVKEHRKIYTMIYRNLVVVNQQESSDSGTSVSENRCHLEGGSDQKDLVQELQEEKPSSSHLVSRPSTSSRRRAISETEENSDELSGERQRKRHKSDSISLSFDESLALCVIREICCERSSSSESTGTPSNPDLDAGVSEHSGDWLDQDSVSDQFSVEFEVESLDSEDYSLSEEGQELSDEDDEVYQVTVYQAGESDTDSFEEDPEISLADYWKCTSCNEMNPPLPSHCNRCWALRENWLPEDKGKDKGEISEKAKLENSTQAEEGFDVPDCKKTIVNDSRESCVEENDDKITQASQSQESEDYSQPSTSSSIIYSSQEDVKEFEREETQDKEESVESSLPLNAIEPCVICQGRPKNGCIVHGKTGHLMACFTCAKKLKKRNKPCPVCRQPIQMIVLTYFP
Beta cell apopt – blocks beta cell apoptosis. INS-1E cytokine-induced death, ATP luminescence, 48 h; percent of positive-control rescue, neutral wells zero. protection from apoptosis, % (test concentration not listed). 300,000 tested, 0.8% active;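 active = Every replicate reaches about 75%, or at least half do and their mean reaches it too, limit read from the data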;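 note: 0% = cytokine-treated negative control wells and 100% = positive control rescue; higher means more ATP so stronger rescue from cytokine killing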
SKKanGAS inh – inhibitors of SKKanGAS S. pyogenes growth in kanamycin (SK-promoter or general growth effect) | BacTiter-Glo, 6 h | inhibition, % at 7.5 µM | 300,000 tested, 1.3% active | AID 1662;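 active = mean replicate score, as percent of positive control median, at least 50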;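 note: strain carries kanamycin resistance gene driven by streptokinase promoter and grows in 40 µg/ml kanamycin; loss of luminescence reflects streptokinase promoter inhibition or plain growth inhibition; 0% = median of DMSO wells and 100% = positive control at its reference dose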
UPR CHOP act – apoptotic UPR (CHOP) activation. CHO-CHOP luciferase reporter, luminescence; percent of tunicamycin response over DMSO baseline. activation, % at 10 µM. 330,000 tested, 0.34% active;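 active = at 10 µM dose, activation of 40% or more, normalized to positive control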;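 note: 100% = tunicamycin at 10 µg/mL and 0% = DMSO alone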
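measured by = luciferase luminescence | assay system = CHO-CHOP cells, stable luciferase reporter of PERK-eIF2a-CHOP signalling | amount = 500 reporter cells seeded per well | timing = 6 h compound exposure at 37 °C after overnight seeding | controls = positive tunicamycin 10 µg/mL, negative DMSO alone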
XBP1 UPR activ – activators of adaptive arm of unfolded protein response (XBP1); CHO-XBP1 luciferase reporter, IRE1-XBP1 UPR activation, luminescence; percent of tunicamycin response, DMSO as zero; 330,000 tested, 0.33% active; AID 463104; activation, % at 20 µM;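 active = versus positive control, 20 µM dose yields 30% or more activation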;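 note: 100% = tunicamycin at 10 µg/mL and 0% = DMSO only wells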
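Material: CHO-XBP1 cells stably carrying IRE1-XBP1-driven luciferase reporter | Medium: F12 with 10% serum | Compound dosing: 20 µM single concentration, DMSO 1% | Incubation: Overnight seeding at 37 °C, 6 h compound treatment at 37 °C | Detection: Steady-Glo luminescence read | Read-out basis: % activation of reporter signal versus tunicamycin and DMSO controls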
Mdm2 MdmX conf – confirmation of human Mdm2/MdmX interaction inhibitors; 10,000 tested, 55% active; inhibition, % at 8 µM; shares compounds with Mdm2 MdmX PPI; Mdm2-MdmX binding, luminescent assay; in the data active = inhibition above about 40%
Full FLuc ctr – counter-screen for Mdm2/MdmX inhibitors: full-length luciferase; SaOS-2 full-length luciferase counterscreen, luminescence; inhibition, % at 8 µM; shares compounds with Mdm2 MdmX PPI; AID 504607; 6,200 tested, 77% active;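 active = mean inhibition at 8 µM reaching about 37%, which flags the compound as non-specific, limit read from the data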;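 note: p53-null SaOS-2 cells with luciferase driven by a doxycycline-inducible promoter; compound on cells about two nights before reading with doxycycline added after day one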
Numbers without * were called inactive; x = not tested or not shown.

SMILES	CSC inhib	Mdm2 MdmX PPI	Beta cell apopt	SKKanGAS inh	UPR CHOP act	XBP1 UPR activ	Mdm2 MdmX conf	Full FLuc ctr
CCCCN1CN=C(Nc2nc3ccccc3o2)NC1	x	-45.7	-7.9	-6.5	2.5	4.5	x	x
COc1ccc(OCCCn2cc(/C=C3/C(=N)N4C=C(C)SC4=NC3=O)c3ccccc32)cc1	9.7	65.1*	10.6	35.1	2.8	1.4	70.7*	69.1*
CC(C)N1C(=O)S/C(=C/c2ccc3c(c2)n(C)c(=O)n3C)C1=O	7.9	45.1	-3.3	24.9	3.6	11.0	x	x
O=C(Cc1ccccc1)Nc1nccs1	-10.4	13.0	x	-0.1	-0.9	-0.5	x	x
CC(C)(O)C#Cc1ccc(CNC[C@H]2O[C@@H](n3cnc4c(N)ncnc43)[C@H](O)[C@@H]2O)s1	x	4.9	x	x	5.1	0.5	x	x
COc1cccc(/C=C/C(=O)Nc2ccc(C(=O)Nc3cccc(S(N)(=O)=O)c3)cc2)c1OC	4.5	70.7*	12.9	12.9	0.6	5.1	18.9	x
COc1ccc(CN2CCN(Cc3cc4ccccc4o3)CC2CCO)cc1C (stereo not drawn)	12.2	22.4	x	13.5	-0.2	-0.7	x	x
CC(Sc1nc(N)cc(=O)[nH]1)C(=O)NNC(=O)c1cccc(Cl)c1 (stereo not drawn)	3.9	-8.4	-4.2	x	0.5	-1.2	x	x
O=C(CN1c2ccccc2Sc2ccccc21)N/N=C/c1ccc(Cl)cc1	61.7	70.5*	10.6	12.0	0.6	-1.5	1.1	x
O=C1[C@H]2[C@@H](c3ccc(F)cc3)N3C(=O)N(c4ccc(Br)cc4)C(=O)[C@@]3(Cc3ccccc3)[C@H]2C(=O)N1C1CCCCC1	8.1	83.6*	12.8	7.5	1.9	0.2	93.9*	26.6
CCc1ccc(NC(=O)c2cnc(N3CCN(c4ccccn4)CC3)c3ccccc23)cc1	19.3	63.9*	44.0	7.8	9.5	-2.2	56.0*	59.5*
O=C(Oc1c(-c2ccccc2)c(=O)n2c3c(cccc13)CC2)c1ccco1	-2.3	53.8*	-4.0	18.6	3.7	2.2	12.1	x
COCCN(Cc1cc2cc(C)cc(C)c2nc1Cl)C(=O)Nc1ccccc1	63.8	44.6	15.7	-3.7	1.5	-1.0	x	x
CCNC(=S)N(CCCO)Cc1cc2cc3c(cc2[nH]c1=O)OCCO3	-6.5	1.6	-0.7	1.3	1.8	-3.2	x	x
Cc1cccc(OCC(O)Cn2c(N3CCCCC3)nc3c2c(=O)n(C)c(=O)n3C)c1 (stereo not drawn)	-8.2	-5.9	-1.1	-2.0	0.5	5.8	x	x
COc1cc(-c2noc(C)c2/C=C/c2cccc([N+](=O)[O-])c2)cc(OC)c1OC	63.9	78.9*	24.9	25.9	3.1	1.1	74.7*	83.8*
COc1cc(OC)c(C(=O)O/N=C(\N)c2cccc(C)c2)cc1OC	-1.8	79.3*	-2.0	-6.0	3.3	2.6	47.2*	100.3*
CCc1cccc2c1Sc1ccccc1CC2N1CCNCC1 (stereo not drawn)	79.0*	71.2*	x	8.5	5.7	6.1	24.0	x
O=C(NCCC1=CCCCC1)c1c(O)nc2sccn2c1=O	10.2	79.9*	-2.7	31.0	2.0	5.7	57.2*	67.5*
COc1ccc(C(=O)/C=C/C(=O)N(CC(=O)NC2CCCCC2)CC2CCCO2)c(O)c1 (stereo not drawn)	3.8	59.6*	48.7	-35.9	4.0	-14.4	29.1	x
COc1ccc(Nc2nc(N3CCCC3)nc3ccccc23)c(OC)c1	28.0	54.3*	62.0	3.9	1.8	-1.1	2.4	x
CC(=O)OC[C@]12CC[C@H]3[C@@](C)(CC[C@H]4C(C)(C)CCC[C@]34C)[C@@H]1C[C@H](C1=CC(=O)O[C@@H]1OC(C)=O)O2	132.1*	63.4*	2.0	x	24.1	-8.3	-11.6	x
Cc1ccc(OCc2nnc(SCC(=O)N3C(C)CCCC3C)o2)cc1 (stereo not drawn)	7.4	19.9	-0.9	-1.3	0.6	-0.7	x	x
Cc1noc(-c2ccc(C(F)(F)F)cc2)c1NC(=O)Nc1ccc(Cl)cc1	52.1	94.7*	104.9*	33.4	4.5	-3.2	75.7*	24.2
CCc1ccc(-c2nc(CS(=O)CC(=O)NCc3ccc4c(c3)OCO4)c(C)o2)cc1 (stereo not drawn)	32.4	-14.0	2.1	-4.4	-0.9	-4.3	x	x
SMILES	CSC inhib	Mdm2 MdmX PPI	Beta cell apopt	SKKanGAS inh	UPR CHOP act	XBP1 UPR activ	Mdm2 MdmX conf	Full FLuc ctr
Cc1ccc(NCc2nnc(SCC(=O)c3ccc4c(c3)OCCO4)o2)c(C)c1	x	57.2*	x	2.7	-2.0	1.2	7.3	x
COc1ccc(S(=O)(=O)Nc2ccccn2)cc1	-5.1	21.0	7.9	-1.2	-0.4	-3.0	x	x
COc1cc2c(OC(C)=O)c3c(c(-c4ccc5c(c4)OCO5)c2cc1OC)C(=O)OC3	-4.8	85.5*	58.2	2.2	3.3	-4.5	74.3*	47.9*
CCOc1ccc(-n2cnc3sc(C)c(C)c3c2=O)cc1	3.5	11.6	1.0	2.2	0.4	-2.2	x	x
Cc1csc(NC(=O)COc2ccc3c(C)cc(=O)oc3c2)n1	-4.4	66.8*	-5.0	-2.9	7.4	5.8	9.7	x
COc1ccc(-c2ccc(-c3cc(=O)oc4cc(OC)c(OC)c(OC)c34)cc2)cc1OC	x	38.9	x	x	2.5	-0.2	x	x
COc1ccc(CCNC(=O)C2CCN(Cc3nc(-c4ccccc4C)oc3C)CC2)cc1OC	9.9	25.1	3.3	-6.8	-2.3	-0.3	x	x
CCOC(=O)C1CCCN(C(=O)c2ccc3nc(-c4cccc(OC)c4)oc3c2)C1 (stereo not drawn)	50.7	53.3*	3.5	0.8	2.3	1.4	79.0*	113.3*
Cc1ccc(-c2csc(NC(=O)c3cccc(S(=O)(=O)N4CCN(C)CC4)c3)n2)cc1	20.1	73.2*	4.3	30.6	6.7	12.4	65.3*	38.6*
O=C(O)/C=C/c1ccc(Cn2ccnc2)cc1	-5.2	6.6	x	0.1	1.7	-8.0	x	x
CCCCOc1ccc(-c2cc(C(=O)NNC(=S)NCC)c3ccccc3n2)cc1	99.7*	80.1*	80.3*	63.0*	-1.1	5.3	74.5*	127.3*
CCN(C(=O)c1c(C)noc1C)c1c(N)n(Cc2ccccc2)c(=O)[nH]c1=O	x	-4.5	-3.1	x	3.0	0.0	x	x
CCOC(=O)C(C)(C)N(Cc1ccc(C)cc1)S(=O)(=O)c1ccc(Cl)c([N+](=O)[O-])c1	-2.5	96.0*	-10.7	-7.3	2.3	-2.0	65.5*	70.7*
O=C(c1ccco1)N1CCN(C(=O)c2cnn(-c3ccc(Cl)cc3)c2C2CCNCC2)CC1	-1.1	6.6	0.6	-5.7	3.4	-2.8	x	x

Screening results: PubChem, several laboratories
